Results reported in the RNAGym collection of RNA variant scans (doi:10.1126/science.aae0568).
This sample holds only a part of the variants without activity.

B1: tRNA (parent)
chain: GUUCCGUUGGCGUAAUGGUAACGCGUCUCCCUCCUAAGGAGAAGACUGCGGGUUCGAGUCCCGUACGGAACG

Variants of: B1
Assay: yeast fitness relative to wild type (ratio to wild type); higher = fitter; tRNA-Arg(CCU), competitive growth, 37 C, YPD
Procedure, shortened: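 Changes in genotype frequencies gave Darwinian fitness relative to wild type. Frequencies were read by 100-nucleotide paired-end sequencing of gene amplicons before and after pooled Saccharomyces cerevisiae strains, carrying tRNA-Arg(CCU) gene variants at the native locus, were competed in YPD at 37°C for 24 hours in six replicates. A genotype was kept only with ≥ 100 starting reads, and estimates < 0.5 were set to 0.5.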

Variant	yeast fitness
GUUCCGUUGGCGUAAUGGUAACGCGUCUCCCUCUUGAGGAGAAGACUGCGGGUUCGAGUCCCGUACGGAACG	0.696
GUUCCGUUGGCGUAAUGGUAACGCGUCUCCCUCUUCAGGAGAAGACUGCGGGUUCGAGUCCCGUACGGAACG	0.554
GUUCCGUUGGCGUAAUGGUAACGCGUCUCCCUCUUAUGGAGAAGACUGCGGGUUCGAGUCCCGUACGGAACG	0.535
GUUCCGUUGGCGUAAUGGUAACGCGUCUCCCUCUUAAGGAGAUGUCUGCGGGUUCGAGUCCCGUACGGAACG	0.534
GUUCCGUUGGCGUAAUGGUAACGCGUCUCCCUCUUGAGGAGAAGACUGCGGGUUCGAGUCCCGUAAGGAACG	≤ 0.5
GUUCCGUUGGCGUAAUGGUAACGCGUCUCCCUCUUGAGGAGAAGUCUGCGGGUUCGAGUCCCGAACGGAACG	≤ 0.5
GUUCCGUUGGCGUAAUGGUAACGCGUCUCCCUCUUAAGGGGAGGACUGCGGGUUCGAGUCCAGUACGGCACG	≤ 0.5
GUUCCGUUGGCGUAAUGGUAACGCGUCUCCCUCUUAAGGAGAAGACUGCGGGUUCGAGUCCCGUACGGUCCG	0.541
GUUCCGUUGGCGUAAUGGUAACGCGUCUCCCUCUUAAGGAGAAGACUGCGGGUUCGCGUCCCGUACGGAACG	0.553
GUUCCGUUGGCGUAAUGGUAACGCGUCUCCCUCUUAAGGAGAAGAAUGCCGGUUCGAGUCCCGUACGGAACG	≤ 0.5
GUUCCGUUGGCGUAAUGGUAACGCGUCUCCCUCUUAGGGAGAAGUCUGAGGGUUCGAGUCCCGUACGGAACG	≤ 0.5
GUUCCGUUGGCGUAAUGGUAACGCGUCUCCCUCUUAAGGAGGAGACUGCGGGUUCGAGUCCCGUACGGAACG	0.712
GUUCCGUUGGCGUAAUGGUAACGCGUCUCCCUCUUAAGGAGCAGACUGCGGGUUCGAGUCCCGUACGGCACG	≤ 0.5
GUUCCGUUGGCGUAAUGGUAACGCGUCUCCCUCUUAAGGUGAAGACUGCGGGUUCGAGUCCCGUACGGAACG	0.632
GUUCCGUUGGCGUAAUGGUAACGCGUCUCCCUCUUAAGGGGAAGACUGCGGGUUCGAGUCCCGUACGGAACG	0.729
GUUCCGUUGGCGUAAUGGUAACGCGUCUCCCUCUUAAGGAGAAGAAUGCGGGUUCGAGUCCUGUACGGAACG	0.682
GUUCCGUUGGCGUAAUGGUAACGCGUCUCCCUCUUAAGGAGAAGCCUGCGGGUUCGAGUCCCGUACGGAACG	0.6
GUUCCGUUGGCGUAAUGGUAACGCGUCUCCCUCUUAAGGAGAAGACUGCGGGUUCGAGUCCCGUCCCGAACG	≤ 0.5
GUUCCGUUGGCGUAAUGGUAACGCGUCUCCCUCUUAUGGAGAAGUCUGCGGGUUCGGGUCUCGUACGGAGCG	≤ 0.5

Variant	yeast fitness
GUUCCGUUGGCGUAAUGGUAACGCGUCUCCCUCUUGAGGUGAAGACUGCGGGUUCGAGUCCCGUACGGAACG	≤ 0.5
GUUCCGUUGGCGUAAUGGUAACGCGUCUCCCUCUUAAGGAGAAGCCUGCGGGUUCGAGUACCGUACGGAACG	≤ 0.5
GUUCCGUUGGCGUAAUGGUAACGCGUCUCCCUCUUAAGGAGAGGACUGCGGGUCCGAGUCCCGUACGGAACG	≤ 0.5
GUUCCGUUGGCGUAAUGGUAACGCGUCUCCCUCUUAUGGAGAAGAAUGCGAGUUCGAGUCCCGUUCGGAACG	≤ 0.5
GUUCCGUUGGCGUAAUGGUAACGCGUCUCCCUCUUAUGGAGAAGUCUGCGGGUUCGGGUCUCGUACGGAACG	≤ 0.5
GUUCCGUUGGCGUAAUGGUAACGCGUCUCCCUCUUAAGGAGAAGACUGCGGGUUCGGGUACCGUACGGAACG	≤ 0.5
GUUCCGUUGGCGUAAUGGUAACGCGUCUCCCUCUUAAGGAGAAGCCUGCGGGUUCGAGUCCCGUACUGCCCG	≤ 0.5
GUUCCGUUGGCGUAAUGGUAACGCGUCUCCCUCUUGAGGAAAAGACAGCGGGUUCGACUCCCCUACAGAACG	≤ 0.5
GUUCCGUUGGCGUAAUGGUAACGCGUCUCCCUCUUAAGGAGAAGUCUGCGGGUUCGAGUCCCGUAUGGAACG	0.57
GUUCCGUUGGCGUAAUGGUAACGCGUCUCCCUCUUAAGGAGAAGACUGCGGGUUCGAGUCCCGUCCGGAACG	0.884
GUUCCGUUGGCGUAAUGGUAACGCGUCUCCCUCUUAUGGAGAAGGCUGCGGGUUCGAGUCCCGUACGGAACG	≤ 0.5
GUUCCGUUGGCGUAAUGGUAACGCGUCUCCCUCUUAGGGAGAAGACUGCGGGUUCGAGUCCAGUACGGAACG	≤ 0.5
GUUCCGUUGGCGUAAUGGUAACGCGUCUCCCUCUUAAGGAGAGGACUGCGGGUUCGAGUCCCGUACGGCACG	0.553
GUUCCGUUGGCGUAAUGGUAACGCGUCUCCCUCUUAAGGAGAAGCCUGCGGGUUCGAGUCCCGUACGGCCCG	0.569
GUUCCGUUGGCGUAAUGGUAACGCGUCUCCCUCUUAAGGAGAAGCCUGCGGAUUCGAGUCCCGUGCGGAACG	0.688
GUUCCGUUGGCGUAAUGGUAACGCGUCUCCCUCUUACGGAGAAGACUGCGGGUUCGAGUCCCAUACGGAACG	≤ 0.5
GUUCCGUUGGCGUAAUGGUAACGCGUCUCCCUCUUGAGGAGAAGACUGUGGGUUGGUGUCCCGUACAGAACG	≤ 0.5
GUUCCGUUGGCGUAAUGGUAACGCGUCUCCCUCUUAAGGAGAAGACUGCGGGUUCGAGUCCCGUACGGAACG	0.707
GUUCCGUUGGCGUAAUGGUAACGCGUCUCCCUCUUAAGGAGAAGAAUGCGGGUUCGAGUCCCGUACGGAACG	0.714
